Data as given in ChEMBL document CHEMBL4513216, “Probing the Open Global Health Chemical Diversity Library for Multistage-Active Starting Points for Next-Generation Antimalarials” (ACS Infect Dis, 2020).

Test: Toxicity liver stage against HepG2, at 10uM
Format: cell-based
Design: test concentration 10 uM, cell line HepG2-A16-CD81EGFP
Details: human, HepG2-A16-CD81EGFP cells; read-out: INHIBITION
Procedure, shortened: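 Uninfected HepG2-A16-CD81EGFP cells, 3 × 10^3 per well, 1536-well, plated on prespotted compound at 10 μM final, parasite-free screening media added to match infected plates; puromycin 10 μM positive, DMSO 0.5% negative; run in parallel with 48 h PbLuc assay at 37 °C, 5% CO2; viability by CellTiter-Glo luminescence, normalized to controls.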

Row | Structure (SMILES) | cytotoxicity at 10 µM
1 | Cc1cc(C)n(CC2CCCN2C(=O)CCc2ccco2)n1 (stereo unspecified) | -3.75%
2 | O=C(C1CCCC1)N1CC[C@]2(O)CCN(Cc3ncccn3)C[C@@H]2C1 | 9.04%
3 | Cc1cc(=O)[nH]c(NCCNC(=O)c2ccccc2N2CCCC2)n1 | 0.998%
4 | Cc1ncc(C(=O)N2CCCC(n3nc(C)nc3C)C2)c(C(C)C)n1 (stereo unspecified) | -1.81%
5 | COc1ccc(-c2ncc(-c3nccn3CCN(C)C)cn2)cc1 | 1.44%
6 | Cc1ccc(CN2CCN(C3CCSCC3)CC2CCO)o1 (stereo unspecified) | -3.96%
7 | Cc1nc(N2CCCC2)nc2c1CCN(C(=O)c1ccoc1C)CC2 | -111%
8 | Cc1cc(CN2CCN(C(=O)NC(C)Cn3cccn3)CC2)no1 (stereo unspecified) | -7.45%
9 | Cc1ccc(S(=O)(=O)N2CCC(S(=O)(=O)c3nncn3C)CC2)cc1C | -6.9%
10 | CN(CCc1ccccc1)Cc1c(C2CC2)[nH]c2ncccc12 | 0.145%
11 | CN(C)c1cc(C(=O)N2CCCCC2Cn2cccn2)ccn1 (stereo unspecified) | -23%
12 | N#Cc1cccc(N2CCCC3(C2)CN(c2ncc(F)cn2)CCO3)n1 (stereo unspecified) | 22.3%
13 | Cn1c(C2CC2)nc2c1CCN(CCS(=O)(=O)c1ccccc1)C2 | 3.73%
14 | O=c1nc(SCc2cccnc2)c2c(n1CCO)CCC2 | -18%
15 | Cc1ccc(CNC(=O)N2CCc3ccccc3C2CO)s1 (stereo unspecified) | 2%
16 | Cn1ccnc1CN1CCC2(CC1)CN(CC1CC1)C(=O)CO2 | 1.7%
17 | Cn1cc(CN2CCC3(CCCN(Cc4ccccn4)C3)CC2)cn1 | -6.54%
18 | O=C(O)C1CN(Cc2cccc(-c3ccccn3)c2)CCO1 (stereo unspecified) | -10.5%
19 | Cc1cc(C(=O)NCCSC2CCCC2)no1 | -2.21%
20 | CCc1nc2n(n1)CC(NCCc1cccs1)CC2 (stereo unspecified) | -13%
21 | CC(C)Cn1cncc1-c1nc2c([nH]1)CC(C)(C)CNC2=O | -1.41%
22 | O=C(Cn1cc(Cl)cn1)Nc1ccc2c(c1)OCO2 | 4.57%
23 | CCc1n[nH]c(C2CN(C(=O)c3cnns3)CCO2)n1 (stereo unspecified) | -3.43%

Row | Structure (SMILES) | cytotoxicity at 10 µM
24 | Cc1ccoc1C(=O)N1CCc2ncnc(-c3cnn(C)c3)c2CC1 | 16.9%
25 | Cn1cccc1C(=O)N1CCC2(CCCN(CC3CCC3)C2=O)C1 (stereo unspecified) | -2.6%
26 | CC(C)N(C)CCCNC(=O)c1cnn(C(C)(C)C)c1C(F)(F)F | 7.25%
27 | Cc1nc2c(c(N3CCN(c4ncccc4C(N)=O)CC3)n1)CCNC2 | -4.69%
28 | CCN1CCC(CNc2nccc(C)n2)(N(C)C)CC1 | -0.51%
29 | Cc1cnc(CNC(=O)CCCn2cnc3ccccc3c2=O)cn1 | -7.2%
30 | Cc1ccoc1C(=O)N1CC[C@@H]2CN(C3CCOCC3)CCO[C@@H]2C1 | -120%
31 | COc1ccc(S(=O)(=O)NCC(c2cccn2C)N(C)C)cc1F (stereo unspecified) | -0.418%
32 | COCCN1CCN(Cc2ccc(OCc3nccn3C)cc2)CC1 | -7.11%
33 | c1cnc(N2CCN(CCn3ccnc3-c3c[nH]cn3)CC2)nc1 | 2.14%
34 | Clc1ccc(OCCCN2CCOC(Cn3cncn3)C2)cc1 (stereo unspecified) | -10%
35 | CSCc1cc(F)ccc1CNC(=O)N1CCC(CO)CC1 | 1.82%
36 | CNS(=O)(=O)c1cccc(C(C)NCc2cccc(O)c2)c1 (stereo unspecified) | 1.14%
37 | CC(NC(=O)c1cccs1)(C(N)=O)c1cccc(C(F)(F)F)c1 (stereo unspecified) | -3.42%
38 | CC(=O)c1ccc(Cl)c(Cl)c1OCC(=O)NCC(F)(F)F | -1.2%
39 | COc1ccc(CC(=O)N2Cc3nccn3CC(CN(C)C)C2)cc1 (stereo unspecified) | -116%
40 | CN(C)C(CNC(=O)c1nc(N2CCCC2)ncc1Cl)c1ccco1 (stereo unspecified) | 5.92%
41 | CCS(=O)(=O)N[C@H]1CN(CC(C)(C)N2CCOCC2)C[C@@H]1C1CC1 | 1.04%
42 | Cc1ccc(Oc2cc(CN)ccn2)cc1C | -0.578%
43 | Cn1ncc(NCc2cc(F)cc(F)c2)c(Cl)c1=O | 6.69%
44 | Cc1cnn(C2CCCN(C(=O)c3c(C)oc(C)c3C)C2)c1 (stereo unspecified) | 2.56%
45 | O=C(CCO)N1CC2(CCN(c3ccccc3)C2)C1 | 8.76%
46 | O=C(C1CCCC1)N1CCC2(CC1)COCCN2CC1CC1 | 5.01%
